# Source: ChEMBL document CHEMBL2417507, “Synthesis and bioevaluation of some new isoniazid derivatives” (Bioorg Med Chem, 2013)
# The source made the active and inactive calls. No cut-off for these calls is given here.
# Tests used:
# HCT-8 [1] = assay: Cell cycle arrest in human HCT8 cells assessed as accumulation at S phase at 50 ug/mL after 24 hrs by propidium iodide staining-based flow cytometric analysis (reference value: 39.43%); format: ADME; settings: hct-8, 24 h
# [2] = Induction of apoptosis in human HCT8 cells assessed as viable cells at 50 ug/mL after 24 hrs by Annexin V-FITC and propidium iodide staining-based flow cytometric analysis (reference value: 87.7%); format: cell-based, HCT-8; settings: read-out: Activity
# Pseudomonas aeruginosa [3] = assay: Antibacterial activity against Pseudomonas aeruginosa 1144 assessed as growth inhibition at 1 mg/mL after 24 hrs by agar-disk diffusion technique; format: functional, organism-based
# In short: (§1)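 Agar-disk diffusion, adapted: plates seeded with 0.5 McFarland suspension prepared from 24 h cultures; 5 µL of a 1 mg/mL compound solution spotted onto the seeded solid medium; incubated 24 h at 37 °C. Stocks made in DMSO.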
# Klebsiella pneumoniae = assay: Antibacterial activity against Klebsiella pneumoniae 1756 assessed as growth inhibition at 1 mg/mL after 24 hrs by agar-disk diffusion technique; format: functional, organism-based; in short: as §1
# HCT-8 [4] = assay: Induction of apoptosis in human HCT8 cells assessed as necrotic cells at 50 ug/mL after 24 hrs by Annexin V-FITC and propidium iodide staining-based flow cytometric analysis (reference value: 7.73%); format: cell-based; settings: hct-8, 24 h
# Acinetobacter baumannii [5] = assay: Antibacterial activity against Acinetobacter baumannii 136 assessed as growth inhibition at 1 mg/mL after 24 hrs by agar-disk diffusion technique; format: functional, organism-based; in short: as §1
# Proteus mirabilis = assay: Antibacterial activity against Proteus mirabilis 1751 assessed as growth inhibition at 1 mg/mL after 24 hrs by agar-disk diffusion technique; format: functional, organism-based; in short: as §1
# Acinetobacter baumannii [6] = assay: Antibacterial activity against Acinetobacter baumannii 125 assessed as growth inhibition at 1 mg/mL after 24 hrs by agar-disk diffusion technique; format: functional, organism-based; in short: as §1
# HCT-8 [7] = assay: Decrease in NAT1 gene expression in human HCT8 cells at 50 ug/mL after 24 hrs by RT-PCR analysis; format: ADME, cell-based; settings: hct-8, 24 h
# Escherichia coli = assay: Antibacterial activity against Escherichia coli 1777 assessed as growth inhibition at 1 mg/mL after 24 hrs by agar-disk diffusion technique; format: functional, organism-based; in short: as §1
# HCT-8 [8] = assay: Cell cycle arrest in human HCT8 cells assessed as accumulation at G0/G1 phase at 50 ug/mL after 24 hrs by propidium iodide staining-based flow cytometric analysis (reference value: 46.43%); format: ADME; settings: hct-8, 24 h
# HCT-8 [9] = assay: Cell cycle arrest in human HCT8 cells assessed as accumulation at G2/M phase at 50 ug/mL after 24 hrs by propidium iodide staining-based flow cytometric analysis (reference value: 13.83%); format: ADME; settings: hct-8, 24 h
# Pseudomonas aeruginosa [10] = assay: Antibacterial activity against Pseudomonas aeruginosa 165 assessed as growth inhibition at 1 mg/mL after 24 hrs by agar-disk diffusion technique; format: functional, organism-based; in short: as §1
# HCT-8 [11] = assay: Decrease in NAT2 gene expression in human HCT8 cells at 50 ug/mL after 24 hrs by RT-PCR analysis; format: ADME, cell-based; settings: hct-8, 24 h
# Morganella morganii = assay: Antibacterial activity against Morganella morganii 2810 assessed as growth inhibition at 1 mg/mL after 24 hrs by agar-disk diffusion technique; format: functional, organism-based; in short: as §1
# [12] = tested on: Radical scavenging activity; assay: Antioxidant activity assessed as DPPH radical scavenging activity at 0.1 mg/mL after 30 mins under dark conditions by spectrophotometric analysis relative to control; format: functional
# In short: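 Compounds dissolved in methanol at 0.1 mg/mL; 0.2 mL mixed with 1.8 mL of 2 × 10^-4 M DPPH in methanol and kept in the dark 30 min. Absorbance read at 517 nm. The blank was DPPH plus methanol. TAC (%) = (Abs initial − Abs 30 min)/Abs initial × 100.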
# Pseudomonas aeruginosa [13] = assay: Antibacterial activity against Pseudomonas aeruginosa ATCC 27853 assessed as growth inhibition at 1 mg/mL after 24 hrs by agar-disk diffusion technique; format: functional, organism-based; in short: as §1
# Acinetobacter baumannii [14] = assay: Antibacterial activity against Acinetobacter baumannii 247 assessed as growth inhibition at 1 mg/mL after 24 hrs by agar-disk diffusion technique; format: functional, organism-based; in short: as §1
# HCT-8 [15] = assay: Induction of apoptosis in human HCT8 cells assessed as late apoptotic cells at 50 ug/mL after 24 hrs by Annexin V-FITC and propidium iodide staining-based flow cytometric analysis (reference value: 2.97%); format: cell-based; settings: hct-8, 24 h
# Acinetobacter baumannii [16] = assay: Antibacterial activity against Acinetobacter baumannii 135 assessed as growth inhibition at 1 mg/mL after 24 hrs by agar-disk diffusion technique; format: functional, organism-based; in short: as §1
# HCT-8 [17] = assay: Induction of apoptosis in human HCT8 cells assessed as early apoptotic cells at 50 ug/mL after 24 hrs by Annexin V-FITC and propidium iodide staining-based flow cytometric analysis (reference value: 1.57%); format: cell-based; settings: hct-8, 24 h
# Pseudomonas putida = assay: Antibacterial activity against Pseudomonas putida 160 assessed as growth inhibition at 1 mg/mL after 24 hrs by agar-disk diffusion technique; format: functional, organism-based; in short: as §1
# Acinetobacter baumannii [18] = assay: Antibacterial activity against Acinetobacter baumannii 192 assessed as growth inhibition at 1 mg/mL after 24 hrs by agar-disk diffusion technique; format: functional, organism-based; in short: as §1
# Enterococcus faecalis = assay: Antibacterial activity against Enterococcus faecalis 2920 assessed as growth inhibition at 1 mg/mL after 24 hrs by agar-disk diffusion technique; format: functional, organism-based; in short: as §1
# Enterobacter cloacae = assay: Antibacterial activity against Enterobacter cloacae 1845 assessed as growth inhibition at 1 mg/mL after 24 hrs by agar-disk diffusion technique; format: functional, organism-based; in short: as §1
# Citrobacter koseri = assay: Antibacterial activity against Citrobacter koseri 1742 assessed as growth inhibition at 1 mg/mL after 24 hrs by agar-disk diffusion technique; format: functional, organism-based; in short: as §1
# [19] = tested on: Mycobacterium tuberculosis; assay: Antimycobacterial activity against Mycobacterium tuberculosis after 8 days by micro plate Alamar Blue assay; format: functional; settings: 192 h
# In short: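 Clinical M. tuberculosis strain grown in Middlebrook 7H9 broth. Compounds were dissolved in DMSO and serially diluted twofold on the plate, final 25 to 0.012 µg/mL. Plates were sealed and held 8 days at 37 °C. Alamar Blue with 10% Tween 80 (1:1) was then added for another 24 h at 37 °C. MIC was the lowest concentration preventing the blue-to-pink change.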
Compound,Activity (HCT-8 [1]) [%],"viability at 24 h, 50 ug/mL [2] [%]",growth inhibition (GI) (Pseudomonas aeruginosa [3]),growth inhibition (GI) (Klebsiella pneumoniae),Activity (HCT-8 [4]) [%],growth inhibition (GI) (Acinetobacter baumannii [5]),growth inhibition (GI) (Proteus mirabilis),growth inhibition (GI) (Acinetobacter baumannii [6]),Activity (HCT-8 [7]),Activity (HCT-8 [8]) [%],Activity (HCT-8 [9]) [%],growth inhibition (GI) (Pseudomonas aeruginosa [10]),Activity (HCT-8 [11]),growth inhibition (GI) (Morganella morganii),TAC [12] [%],growth inhibition (GI) (Pseudomonas aeruginosa [13]),Activity (HCT-8 [15]) [%],growth inhibition (GI) (Acinetobacter baumannii [16]),Activity (HCT-8 [17]) [%],growth inhibition (GI) (Pseudomonas putida),further results
COc1ccc(/C=C/C(N)=S)cc1,23.26,63.8,Active,inactive,20.3,Active,inactive,inactive,Toxic,54.61,23.56,inactive,Toxic,inactive,60,inactive,12.9,Active,3.09,Active,growth inhibition (GI) (Escherichia coli): Active; growth inhibition (GI) (Acinetobacter baumannii [14]): inactive
CCOc1ccc(/C=C/C(N)=S)cc1,22.57,70.1,Active,inactive,14.8,Active,Active,inactive,,61.33,15.41,,Toxic,Active,37.9,Active,13.6,Active,1.56,Active,growth inhibition (GI) (Acinetobacter baumannii [18]): Active; growth inhibition (GI) (Enterococcus faecalis): Active; growth inhibition (GI) (Enterobacter cloacae): Active; growth inhibition (GI) (Citrobacter koseri): Active; growth inhibition (GI) (Acinetobacter baumannii [14]): inactive
COc1ccc(/C=C/C(N)(S)NNC(=O)c2ccncc2)cc1 (centres undefined),37.52,70.7,Active,,18.2,Active,inactive,,Toxic,48.85,13.78,Active,Toxic,,14,,9.83,Active,1.29,Active,MIC [19]: 1.56 µg/mL; growth inhibition (GI) (Enterobacter cloacae): Active
Cc1ccc(/C=C/C(N)=S)cc1,26.63,59.8,Active,inactive,18.4,Active,inactive,inactive,Toxic,24.16,47.84,inactive,Toxic,inactive,25.7,inactive,14.7,Active,7.11,Active,growth inhibition (GI) (Acinetobacter baumannii [14]): inactive
